Converted amounts (≈) assume the structure as drawn.
Legend:
Assay type in all cases: functional
Streptococcus pyogenes [1] = assay: Antibacterial activity against inducible macrolide-lincosamide-streptogramin-resistant Streptococcus pyogenes 16 to 22 hrs by broth microdilution method
Outline: (§1)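 Two-fold serial dilutions in microdilution trays, following the CLSI dilution standard for aerobic bacteria. Medium was Mueller–Hinton broth with 5% horse serum for streptococci. Stocks were made at 5 mg/ml in DMF. Inoculum came from a direct colony suspension adjusted by turbidity to about 5 × 10⁴ CFU/well final. Incubation was at 35 °C for 16–22 h. MIC is the lowest concentration completely inhibiting growth (99% inhibition).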

Streptococcus pneumoniae [2] = assay: Antibacterial activity against constitutive macrolide-lincosamide-streptogramin-resistant Streptococcus pneumoniae after 16 to 22 hrs by broth microdilution method; outline: as §1
Streptococcus pneumoniae [3] = assay: Antibacterial activity against erythromycin-susceptible Streptococcus pneumoniae after 16 to 22 hrs by broth microdilution method
Outline: (§2)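 Streptococci tested by CLSI broth microdilution in Mueller–Hinton broth with 5% horse serum, using two-fold serial dilutions. Compounds were dissolved in DMF at 5 mg/ml (stock). Inoculum was a turbidity-adjusted direct colony suspension giving about 5 × 10⁴ CFU/well. Trays were held at 35 °C for 16–22 h. MIC is the lowest concentration completely inhibiting growth (99%).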

Streptococcus pyogenes [4] = assay: Antibacterial activity against efflux-mediated macrolide-resistance Streptococcus pyogenes after 16 to 22 hrs by broth microdilution method; outline: as §1
Escherichia coli = assay: Antibacterial activity against Escherichia coli ATCC 25922 after 16 to 22 hrs by broth dilution method
Outline: (§3)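 Broth microdilution per the CLSI approved standard (sixth edition), using two-fold serial dilutions of compound in Mueller–Hinton broth. Stocks at 5 mg/ml in DMF. Inoculum came from a direct colony suspension adjusted by turbidity to about 5 × 10⁴ CFU/well final. Trays were incubated at 35 °C for 16–22 h. MIC is the lowest concentration completely inhibiting growth (99% inhibition).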

Moraxella catarrhalis = assay: Antibacterial activity against Moraxella catarrhalis ATCC 23246 after 16 to 22 hrs by broth dilution method; outline: as §3
Enterococcus faecalis = assay: Antibacterial activity against Enterococcus faecalis ATCC 29212 after 16 to 22 hrs by broth dilution method; outline: as §3
Streptococcus pneumoniae [5] = assay: Antibacterial activity against efflux-mediated macrolide-resistant Streptococcus pneumoniae after 16 to 22 hrs by broth microdilution method; outline: as §1
Haemophilus influenzae = assay: Antibacterial activity against Haemophilus influenzae ATCC 49247 after 16 to 22 hrs by broth dilution method
Outline: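 Microdilution trays following the CLSI standard, with two-fold serial dilutions in supplemented broth suited to H. influenzae. DMF stocks at 5 mg/ml. Inoculum prepared from a turbidity-adjusted direct colony suspension to about 5 × 10⁴ CFU/well final. Incubated at 35 °C for 16–22 h. MIC is the lowest concentration giving complete (99%) growth inhibition.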

Staphylococcus aureus = assay: Antibacterial activity against Staphylococcus aureus ATCC 29213 after 16 to 22 hrs by broth microdilution method; outline: as §3
Streptococcus pyogenes [6] = assay: Antibacterial activity against erythromycin-susceptible Streptococcus pyogenes after 16 to 22 hrs by broth microdilution method; outline: as §2

Row | Compound | MIC (Streptococcus pyogenes [1]) [µg/mL] | MIC (Streptococcus pneumoniae [2]) [µg/mL] | MIC (Streptococcus pneumoniae [3]) [µg/mL] | MIC (Streptococcus pyogenes [4]) [µg/mL] | MIC (Escherichia coli) [µg/mL] | MIC (Moraxella catarrhalis) [µg/mL] | MIC (Enterococcus faecalis) [µg/mL] | MIC (Streptococcus pneumoniae [5]) [µg/mL] | MIC (Haemophilus influenzae) [µg/mL] | MIC (Staphylococcus aureus) [µg/mL] | MIC (Streptococcus pyogenes [6]) [µg/mL]
1 | CC[C@H]1OC(=O)[C@H](C)[C@@H](O[C@H]2C[C@@](C)(OC)[C@@H](O)[C@H](C)O2)[C@H](C)[C@@H](O[C@@H]2O[C@H](C)C[C@H](N(C)C)[C@H]2O)[C@](C)(O)C[C@@H](C)CN(CCCNC(=S)Nc2ccccc2)[C@H](C)[C@@H](O)[C@]1(C)O | 8 (≈ 8.63 µM) | > 64 | ≤ 0.125 | 16 (≈ 17.3 µM) | 8 (≈ 8.63 µM) | 2 (≈ 2.16 µM) | 8 (≈ 8.63 µM) | 16 (≈ 17.3 µM) | 4 (≈ 4.31 µM) | 0.5 (≈ 0.539 µM) | ≤ 0.125
2 | CC[C@H]1OC(=O)[C@H](C)[C@@H](O[C@H]2C[C@@](C)(OC)[C@@H](O)[C@H](C)O2)[C@H](C)[C@@H](O[C@@H]2O[C@H](C)C[C@H](N(C)C)[C@H]2O)[C@](C)(O)C[C@@H](C)CN(CCCNC(=O)NCc2ccccc2)[C@H](C)[C@@H](O)[C@]1(C)O | 4 (≈ 4.32 µM) | > 64 | ≤ 0.125 | 8 (≈ 8.65 µM) | 8 (≈ 8.65 µM) | 1 (≈ 1.08 µM) | 16 (≈ 17.3 µM) | 16 (≈ 17.3 µM) | 2 (≈ 2.16 µM) | 0.5 (≈ 0.54 µM) | ≤ 0.125
3 | CC[C@H]1OC(=O)[C@H](C)[C@@H](O[C@H]2C[C@@](C)(OC)[C@@H](O)[C@H](C)O2)[C@H](C)[C@@H](O[C@@H]2O[C@H](C)C[C@H](N(C)C)[C@H]2O)[C@](C)(O)C[C@@H](C)CN(CCCN(CCC#N)C(=S)NCc2ccccc2)[C@H](C)[C@@H](O)[C@]1(C)O | 16 (≈ 16.1 µM) | 64 (≈ 64.4 µM) | ≤ 0.125 | 8 (≈ 8.05 µM) | 16 (≈ 16.1 µM) | 1 (≈ 1.01 µM) | 32 (≈ 32.2 µM) | 16 (≈ 16.1 µM) | 4 (≈ 4.02 µM) | 1 (≈ 1.01 µM) | ≤ 0.125
4 | CC[C@H]1OC(=O)[C@H](C)[C@@H](O[C@H]2C[C@@](C)(OC)[C@@H](O)[C@H](C)O2)[C@H](C)[C@@H](O[C@@H]2O[C@H](C)C[C@H](N(C)C)[C@H]2O)[C@](C)(O)C[C@@H](C)CN(CCCNC(=O)NC(C)C)[C@H](C)[C@@H](O)[C@]1(C)O | 8 (≈ 9.12 µM) | > 64 | ≤ 0.125 | 32 (≈ 36.5 µM) | 16 (≈ 18.2 µM) | 1 (≈ 1.14 µM) | 32 (≈ 36.5 µM) | 32 (≈ 36.5 µM) | 16 (≈ 18.2 µM) | 2 (≈ 2.28 µM) | ≤ 0.125
5 | CC[C@H]1OC(=O)[C@H](C)[C@@H](O[C@H]2C[C@@](C)(OC)[C@@H](O)[C@H](C)O2)[C@H](C)[C@@H](O[C@@H]2O[C@H](C)C[C@H](N(C)C)[C@H]2O)[C@](C)(O)C[C@@H](C)CN(CCCNC(=O)NCCc2ccccc2)[C@H](C)[C@@H](O)[C@]1(C)O | 8 (≈ 8.52 µM) | > 64 | ≤ 0.125 | 32 (≈ 34.1 µM) | 16 (≈ 17 µM) | 2 (≈ 2.13 µM) | 16 (≈ 17 µM) | 32 (≈ 34.1 µM) | 16 (≈ 17 µM) | 1 (≈ 1.06 µM) | ≤ 0.125
6 | CC[C@H]1OC(=O)[C@H](C)[C@@H](O[C@H]2C[C@@](C)(OC)[C@@H](O)[C@H](C)O2)[C@H](C)[C@@H](O[C@@H]2O[C@H](C)C[C@H](N(C)C)[C@H]2O)[C@](C)(O)C[C@@H](C)CN(CCCN(CCC#N)C(=S)NCCc2ccccc2)[C@H](C)[C@@H](O)[C@]1(C)O | 8 (≈ 7.93 µM) | 64 (≈ 63.5 µM) | ≤ 0.125 | 16 (≈ 15.9 µM) | 16 (≈ 15.9 µM) | 2 (≈ 1.98 µM) | 32 (≈ 31.7 µM) | 32 (≈ 31.7 µM) | 4 (≈ 3.97 µM) | 1 (≈ 0.992 µM) | ≤ 0.125
7 | CC[C@H]1OC(=O)[C@H](C)[C@@H](O[C@H]2C[C@@](C)(OC)[C@@H](O)[C@H](C)O2)[C@H](C)[C@@H](O[C@@H]2O[C@H](C)C[C@H](N(C)C)[C@H]2O)[C@](C)(O)C[C@@H](C)CN(CCCNC(=S)NCCCc2ccccc2)[C@H](C)[C@@H](O)[C@]1(C)O | 4 (≈ 4.13 µM) | > 64 | ≤ 0.125 | 4 (≈ 4.13 µM) | 16 (≈ 16.5 µM) | 1 (≈ 1.03 µM) | 16 (≈ 16.5 µM) | 8 (≈ 8.25 µM) | 2 (≈ 2.06 µM) | 0.5 (≈ 0.516 µM) | ≤ 0.125
8 | CC[C@H]1OC(=O)[C@H](C)[C@@H](O[C@H]2C[C@@](C)(OC)[C@@H](O)[C@H](C)O2)[C@H](C)[C@@H](O[C@@H]2O[C@H](C)C[C@H](N(C)C)[C@H]2O)[C@](C)(O)C[C@@H](C)CN(CCCNC(=S)NCCc2ccccc2)[C@H](C)[C@@H](O)[C@]1(C)O | 4 (≈ 4.19 µM) | > 64 | ≤ 0.125 | 4 (≈ 4.19 µM) | 32 (≈ 33.5 µM) | 1 (≈ 1.05 µM) | 16 (≈ 16.7 µM) | 8 (≈ 8.37 µM) | 2 (≈ 2.09 µM) | 1 (≈ 1.05 µM) | ≤ 0.125
9 | CC[C@H]1OC(=O)[C@H](C)[C@@H](O[C@H]2C[C@@](C)(OC)[C@@H](O)[C@H](C)O2)[C@H](C)[C@@H](O[C@@H]2O[C@H](C)C[C@H](N(C)C)[C@H]2O)[C@](C)(O)C[C@@H](C)CN(CCCN(CCC#N)C(=O)Nc2ccccc2)[C@H](C)[C@@H](O)[C@]1(C)O | 16 (≈ 16.6 µM) | > 64 | ≤ 0.125 | 32 (≈ 33.2 µM) | 32 (≈ 33.2 µM) | 4 (≈ 4.15 µM) | 32 (≈ 33.2 µM) | 32 (≈ 33.2 µM) | 8 (≈ 8.3 µM) | 1 (≈ 1.04 µM) | ≤ 0.125
10 | CC[C@H]1OC(=O)[C@H](C)[C@@H](O[C@H]2C[C@@](C)(OC)[C@@H](O)[C@H](C)O2)[C@H](C)[C@@H](O[C@@H]2O[C@H](C)C[C@H](N(C)C)[C@H]2O)[C@](C)(O)C[C@@H](C)CN(CCCNC(=S)Nc2cccc3ccccc23)[C@H](C)[C@@H](O)[C@]1(C)O | 4 (≈ 4.09 µM) | > 64 | ≤ 0.125 | 4 (≈ 4.09 µM) | 8 (≈ 8.19 µM) | 1 (≈ 1.02 µM) | 8 (≈ 8.19 µM) | 4 (≈ 4.09 µM) | 2 (≈ 2.05 µM) | 1 (≈ 1.02 µM) | ≤ 0.125
11 | CC[C@H]1OC(=O)[C@H](C)[C@@H](O[C@H]2C[C@@](C)(OC)[C@@H](O)[C@H](C)O2)[C@H](C)[C@@H](O[C@@H]2O[C@H](C)C[C@H](N(C)C)[C@H]2O)[C@](C)(O)C[C@@H](C)CN(CCCN(CCC#N)C(=S)Nc2ccccc2)[C@H](C)[C@@H](O)[C@]1(C)O | 32 (≈ 32.6 µM) | > 64 | ≤ 0.125 | 32 (≈ 32.6 µM) | > 64 | 4 (≈ 4.08 µM) | > 64 | 32 (≈ 32.6 µM) | 16 (≈ 16.3 µM) | 2 (≈ 2.04 µM) | ≤ 0.125
12 | CC[C@H]1OC(=O)[C@H](C)[C@@H](O[C@H]2C[C@@](C)(OC)[C@@H](O)[C@H](C)O2)[C@H](C)[C@@H](O[C@@H]2O[C@H](C)C[C@H](N(C)C)[C@H]2O)[C@](C)(O)C[C@@H](C)CN(CCCNC(=O)Nc2ccccc2)[C@H](C)[C@@H](O)[C@]1(C)O | 4 (≈ 4.39 µM) | > 64 | ≤ 0.125 | 16 (≈ 17.6 µM) | 8 (≈ 8.78 µM) | 2 (≈ 2.19 µM) | 16 (≈ 17.6 µM) | 16 (≈ 17.6 µM) | 8 (≈ 8.78 µM) | 0.25 (≈ 0.274 µM) | ≤ 0.125
